Only some compounds are listed: those with a hit (about 1.1% of all), similar ones and a draw of the others.
NR2E3 ag-1: activates human photoreceptor nuclear receptor NR2E3; GST-NR2E3/biotin-RetCOR TR-FRET, 1536-well; inhibition of corepressor binding, % at 4.78 µM; AID 2300; 320,000 tested, 0.12% active; Q9Y5X4;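 active = percent inhibition above the cutoff of mean plus 3 SD of all tested compounds, set per screening campaign, cut at about 20% in these data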
Target sequence (Q9Y5X4 whole entry, looked up): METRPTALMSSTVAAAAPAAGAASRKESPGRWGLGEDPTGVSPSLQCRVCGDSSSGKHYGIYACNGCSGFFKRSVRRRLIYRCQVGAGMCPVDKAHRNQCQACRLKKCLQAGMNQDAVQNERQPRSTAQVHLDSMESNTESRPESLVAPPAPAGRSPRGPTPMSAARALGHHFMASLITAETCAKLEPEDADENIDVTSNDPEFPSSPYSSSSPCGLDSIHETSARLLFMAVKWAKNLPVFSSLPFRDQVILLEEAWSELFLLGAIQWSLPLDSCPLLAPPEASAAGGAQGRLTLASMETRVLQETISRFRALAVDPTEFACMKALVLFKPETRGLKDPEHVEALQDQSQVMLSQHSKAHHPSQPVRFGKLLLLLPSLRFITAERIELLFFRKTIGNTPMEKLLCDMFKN
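Format: 1536-well format; test system: GST-NR2E3 and biotin-RetCOR proteins; read-out basis: percent inhibition of TR-FRET ratio; timing: 5 h incubation at 4 °C; detection: time-resolved FRET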
NR2E3 ag-2: human photoreceptor-specific nuclear receptor agonism | Q9Y5X4 | 360,000 tested, 0.35% active | AID 602229 | CHO-S Gal4-NCOR/VP16-NR2E3 two-hybrid, luciferase | inhibition of corepressor binding, % at 3.98 µM;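 active = inhibition above the mean of all tested compounds plus 3 SD, cut at about 70% in these data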;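 note: higher means lower luciferase signal from less NR2E3 corepressor binding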
HCV core dimer: blocks dimerization of HCV core protein | AID 1899 | inhibition, % at 5 µM | 300,000 tested, 0.33% active | TR-FRET GST/Flag-core106 dimerization, 1536-well;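 active = inhibition above the mean of all tested compounds plus 3 SD, set per screening campaign, cut at about 45% in these data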
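Assay system: tagged HCV core106 pair (GST and Flag); medium: KF-containing HEPES buffer, pH 7.45, DTT, CHAPS, BSA; also added: Eu donor and XL665 acceptor anti-tag antibodies; dosing: 5 µM single dose; timing: compound-protein-antibody incubation 4 h at 22.5 °C; signal: TR-FRET 671 and 617 nm emission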
DAGLB inhibitor: blocks human DAGLB lipase activity; Q8NCG7; HEK293T DAGLB membrane lysate, EnzChek fluorogenic substrate; inhibition, % at 5.17 µM; 340,000 tested, 0.059% active; in the data active = inhibition above about 34%
MT1-MMP act inh: MT1-MMP (human) activation inhibition; HT1080 RFP-PRO-GFP cells, GFP/RFP ratio fluorescence, overnight; percent of plate control window, DMSO zero; P50281; 360,000 tested, 0.061% active; GFP/RFP ratio change, % at 20 µM;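 active = GFP/RFP ratio change of at least 30% with cell ATP level not reduced by more than half and red fluorescence within 50% of control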
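Read-out: GFP/RFP fluorescence ratio; Test system: RFP-PRO-GFP reporter HT1080 cells; Compound dosing: single-point 20 µM compound, 1% DMSO; Times: overnight compound exposure at 37 °C.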
Vif inh: inhibitors of HIV Vif | HEK293T cells, Vif self-association by quenched fluorescence, imaging, 24 h | inhibition, % at 7.49 µM | 340,000 tested, 0.35% active | AID 602346; in the data active = inhibition above about 50%, passing the limit was not always enough; inconclusive = no clear call, values can overlap the other calls; inactive = below about 31%
NR2E3 ag conf: NR2E3 agonism confirmed in two-hybrid assay. CHO-S mammalian two-hybrid NR2E3-NCOR, luciferase luminescence. 2,300 tested, 51% active. shares compounds with NR2E3 ag-2. inhibition, % at 3.98 µM;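 active = average inhibition above a cutoff equal to the mean inhibition of all tested compounds plus one SD, cut at about 70% in these data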
GAL4-VP16 luc: counter-screen for NR2E3 agonists: GAL4-VP16 reporter inhibitors; AID 624379; shares compounds with NR2E3 ag-2; CHO-S GAL4-VP16 luciferase reporter, luminescence; inhibition, % at 3.98 µM; 2,300 tested, 29% active;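 active = mean inhibition above a cutoff equal to the average over all tested compounds plus one standard deviation, cut at about 70% in these data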;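 note: luciferase from a UAS reporter driven by GAL4-VP16 transactivation; higher means less reporter light so more repression of VP16 activity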
Hits are given with their value; i = inactive; ? = inconclusive; nt = no result given.

SMILES	NR2E3 ag-1	NR2E3 ag-2	HCV core dimer	DAGLB inhibitor	MT1-MMP act inh	Vif inh	NR2E3 ag conf	GAL4-VP16 luc
COc1ccccc1-n1c(=O)oc2ccc(Cl)cc2c1=O	i	73.2	i	i	i	i	96.3	i
CN(Cc1ccco1)C(=O)c1cccc(S(=O)(=O)N2CCN(Cc3ccccc3)CC2)c1	nt	i	nt	i	i	i	nt	nt
Cc1c(N2C(=O)c3ccccc3C2(O)c2ccccc2)c(=O)n(-c2ccccc2)n1C (stereo unspecified)	i	i	i	i	i	i	nt	nt
NC(=O)COC(=O)c1c2c(nc3ccccc13)CCCCC2	i	i	i	i	i	i	nt	nt
CCC(CC)C(=O)OCC(=O)Nc1cccc([N+](=O)[O-])c1	i	i	i	i	i	i	nt	nt
COc1cc(C#N)c(NC(=S)N2CCN(C(=O)c3ccco3)CC2)cc1OC	nt	i	nt	nt	i	i	nt	nt
COCc1cc(=O)n2[nH]c(C)c(-c3ccc(Cl)cc3)c2n1	nt	i	nt	i	i	i	i	i
Cc1nc(OCc2ccccc2)c2ccccc2n1	i	i	i	i	nt	nt	nt	nt
CCc1cc(=O)n2[nH]c(C)c(-c3ccccc3OC)c2n1	i	i	i	i	i	i	nt	nt
COc1ccc(CCC(=O)N2CCN(C(=O)c3ccccc3)CC2)cc1	i	i	i	i	i	i	nt	nt
O=c1[nH]c2ccc([N+](=O)[O-])cc2nc1/C=C(\O)c1ccccc1	i	i	i	i	i	i	nt	nt
O=C(CCCN1C(=O)S/C(=C/C=C/c2ccccc2)C1=O)Nc1ccc(C(=O)O)cc1	i	i	i	i	i	i	nt	nt
CCc1c(C)nc2nc(SCc3ccccc3Cl)[nH]n2c1=O	i	i	i	i	i	i	84.2	i
CCCC(C)Sc1nc2c([nH]1)c(=S)n(C)c(=O)n2C (stereo unspecified)	nt	82.5	nt	i	i	i	i	i
CCc1ccc(-c2nc(CSCC(=O)NC3CC3)c(C)o2)cc1	i	111.4	i	i	i	i	98.1	97.5
CC(=O)c1ccc(OCCCC(=O)N2CCN(S(=O)(=O)c3ccc(C(C)C)cc3)CC2)cc1	i	i	i	i	i	i	nt	nt
N#C/C(=N\Nc1ccc(Cl)cc1)C(=O)c1ccsc1	i	81.3	i	i	i	i	100.0	88.2
CC(=O)c1sc(NC(=O)COc2ccc(Br)cc2)nc1C	i	i	i	i	i	i	nt	nt
Cc1cc(NC(=O)CSc2nc3c(sc4ccccc43)c(=O)n2CCCN2CCOCC2)n[nH]1	i	72.3	i	i	i	94.0	96.2	i
CC(C)CC(N)c1csc(NC(=O)c2cc(C(C)(C)C)nn2Cc2ccccc2)n1 (stereo unspecified)	nt	i	nt	nt	i	i	i	i
CC1CCN(C(=O)CCNS(=O)(=O)c2ccc(Br)cc2)CC1	i	i	nt	i	i	?	nt	nt
O=C(NCC1c2ccccc2CCN1C(=O)CN1C(=O)c2ccccc2C1=O)C1CCCCC1 (stereo unspecified)	i	i	i	i	i	i	nt	nt
Cc1oc(-c2ccccc2Cl)nc1CSCC(=O)NC1CC1	i	i	i	i	i	i	nt	nt
O=C(NCc1ccccc1Cl)c1cc(C(=O)C2CC2)c[nH]1	i	i	i	i	i	i	i	i
Cc1ccc(OCc2cc(C(=O)N3CCC(Oc4cccnc4)CC3)no2)cc1C	i	96.9	i	i	i	i	91.4	i
SMILES	NR2E3 ag-1	NR2E3 ag-2	HCV core dimer	DAGLB inhibitor	MT1-MMP act inh	Vif inh	NR2E3 ag conf	GAL4-VP16 luc
O=S(=O)(Nc1ccc2c(c1)OCCO2)c1cccc2nsnc12	i	i	i	i	i	i	i	i
Nc1ccccc1C(=O)NNc1c2ccccc2nc2ccccc12	i	i	i	i	i	i	nt	nt
O=C(CN1C(=O)CCS(=O)(=O)c2ccccc21)Nc1ccc(Cl)cc1	i	i	i	i	i	i	nt	nt
O=C(CSc1ccc(-c2cccnc2)nn1)Nc1ccccc1C(F)(F)F	i	i	i	i	i	i	nt	nt
Cc1ccc(NC(=S)/C(C#N)=C2/Nc3ccccc3S2)cc1	nt	93.0	nt	i	i	i	99.4	i
COc1ccc(C(=O)N2CCN(c3ncnc4c(-c5ccccc5)nsc34)CC2)cc1	nt	i	nt	i	i	i	nt	nt
O=C(OCc1ccccc1)N(CCCCN(CCCNCc1ccccc1)C(=O)OCc1ccccc1)CCCNCc1ccccc1	nt	i	nt	i	i	i	i	i
CCN(CC)S(=O)(=O)c1ccc(N2CCN(c3ccccc3OC)CC2)c(N)c1	i	105.2	i	i	i	i	93.1	74.4
COc1cccc(COc2cc3ccccc3nc2C)c1	i	73.2	i	i	i	i	94.0	75.6
O=C(Nc1cccc(C(F)(F)F)c1)N1CCC(c2nc(-c3ccc(F)cc3)no2)CC1	i	i	i	i	i	i	i	i
Cc1cc(CNC(=O)c2cccc([N+](=O)[O-])c2C)c2ccccc2n1	i	i	i	i	i	i	72.4	i
Cc1ccc2nc(N3C(=O)CNC3=S)sc2c1	i	i	i	nt	i	i	i	i
CSc1ccc(-c2nc(CSCC(=O)NC3CC3)c(C)o2)cc1	i	99.8	i	i	i	i	84.9	84.3
CN(CC(=O)Nc1ccc(F)c(F)c1F)C(=O)C1CCCC1	i	i	nt	i	i	i	nt	nt
Oc1ccc(C=Nc2ccc(N3CCOCC3)cc2)c(O)c1	i	i	i	i	i	i	nt	nt
COc1cccc(CN(C)C(=O)c2cccc(S(=O)(=O)N3CCN(c4ccccc4)CC3)c2)c1OC	nt	i	nt	i	i	i	81.2	i
O=C(CN1CCN(S(=O)(=O)c2ccc(Br)cc2)CC1)N/N=C/c1cccnc1	i	i	i	i	i	i	nt	nt
Cc1nc2ccccc2cc1OCc1ccc(Cl)cc1	i	77.6	i	i	i	i	92.2	73.2
CC1(C)Cc2c(cnn2-c2ccc(F)cc2)C(NC(=O)CN2CCCC2=O)C1 (stereo unspecified)	i	i	i	i	i	i	nt	nt
COc1ccc(C(=O)c2sc(Nc3ccccc3)nc2N)cc1OC	i	102.1	i	i	i	i	80.4	i
CCc1ccc(-c2nc(CSCC(=O)N3CCN(c4ncccn4)CC3)c(C)o2)cc1	i	i	i	i	i	i	71.0	i
O=C(COC(=O)/C=C/c1ccc(S(=O)(=O)N2CCc3ccccc32)cc1)NC1CCS(=O)(=O)C1 (stereo unspecified)	i	i	i	i	i	i	nt	nt

Screening results as filed in PubChem BioAssay.
